Assay results published in ChEMBL document CHEMBL4477178, “Biflorin, Isolated from the Flower Buds of Syzygium aromaticum L., Suppresses LPS-Induced Inflammatory Mediators via STAT1 Inactivation in Macrophages and Protects Mice from Endotoxin Shock” (J Nat Prod, 2016).

Experiments:
[1] = tested on: RAW264.7; assay: Antiinflammatory activity in mouse RAW264.7 cells assessed as inhibition of LPS-induced nitric oxide production preincubated for 1 hr followed by LPS challenge for 24 hrs by Griess assay; type: functional, cell-based
How it was run: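 RAW 264.7 cells plated at 2 × 10^5 cells/mL and incubated overnight. Compound given at 15, 30 or 60 μM for 1 h, then LPS 10 ng/mL for 24 h. Nitrite in the medium measured by Griess reagent (10 min, room temperature, A540) against a NaNO2 standard. L-NIL 20 μM as positive control; IC50 derived; three independent experiments.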

[2] = tested on: RAW264.7; assay: Antiinflammatory activity in mouse RAW264.7 cells assessed as inhibition of LPS-induced PGE2 production preincubated for 1 hr followed by LPS challenge for 24 hrs by ELISA method; type: functional, cell-based
How it was run: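 RAW 264.7 cells in DMEM with 10% FBS, plated at 2 × 10^5 cells/mL and incubated overnight. Pretreated with compound (15, 30 or 60 μM) for 1 h, then LPS 10 ng/mL for 24 h. PGE2 measured by competitive colorimetric ELISA, TNF-α and IL-6 by ELISA, in diluted medium. NS-398 3 μM as positive control for PGE2. Mean ± SD, three independent experiments; IC50 given for PGE2.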

[3] = tested on: Rattus norvegicus; assay: Antiinflammatory activity in Sprague-Dawley rat assessed as reduction in carrageenan induced paw edema at 100 mg/kg, po administered 1 hr before carrageenan challenge measured at 3 hrs post challenge; type: functional
How it was run: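 Carrageenan paw edema in SD rats: ibuprofen 100 mg/kg p.o. as reference. Carrageenan (1% in saline, 0.1 mL) injected into the right hind paw. Volume measured by plethysmometer at 1, 3 and 5 h; seven rats per group.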

[4] = tested on: Rattus norvegicus; assay: Antiinflammatory activity in Sprague-Dawley rat assessed as inhibition of croton oil-induced ear edema at 100 mg/kg, po administered 1 hr before croton oil challenge measured after 3 hrs post challenge; type: functional
How it was run: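 Croton-oil ear edema in male SD rats: ibuprofen 100 mg/kg p.o. given as reference. Croton oil (5% in 100 μL acetone) applied to the right ear, acetone to the left. Thickness of 6 mm ear punches measured 3 h after application; seven rats per group.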

SMILES	IC50 [1] [µM]	IC50 [2] [µM]	inhibition in vivo at 100 mg/kg [3] [%]	inhibition in vivo at 100 mg/kg [4] [%]
Cc1cc(=O)c2c(O)cc(O)c([C@@H]3O[C@H](CO)[C@@H](O)[C@H](O)[C@H]3O)c2o1	> 60	46	–	–
CC(C)Cc1ccc(C(C)C(=O)O)cc1 (centres undefined) [IBUPROFEN]	–	–	68	78.2
